What was measured:
MCF7 [1] = test: Effect on Estrogen receptor positive MCF-7 human breast cancer cell proliferation at 5x10E-6M (control = 24.4+/-3.8); type: functional
In short: (§1)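 MCF-7 cells were kept in MEM with 5% charcoal-treated newborn calf serum and phenol red for 2 weeks, then about 2×10^4 cells were plated per well. Compounds in 0.1% DMF were added 2 days later and renewed on day 4; DMF alone served as control. Coulter cell counts were taken on day 5; mean of six dishes ± SD; % T/C.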

MCF7 [2] = test: Effect on [3H]thymidine incorporation into estrogen receptor positive MCF-7 human breast cancer cells at 1*10^-6 M (control = 10.2+/-1.4); type: functional
In short: (§2)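 MCF-7 cells were grown in MEM with charcoal-treated 5% newborn calf serum and phenol red, then treated with compounds in 0.1% DMF (renewed on day 4) alongside DMF controls. They were labeled 3 days later with 1 µCi [³H]thymidine per well for 2 h, and incorporated radioactivity per dish was measured; mean of six dishes ± SD; % T/C.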

MCF7 [3] = test: Effect on [3H]thymidine incorporation into estrogen receptor positive MCF-7 human breast cancer cells at 5*10e-6 M (control = 10.2+/-1.4); type: functional
In short: (§3)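 MCF-7 cells in improved MEM with glutamine, gentamycin and 5% newborn calf serum, switched to charcoal-treated serum two weeks ahead; phenol red present; 37 °C, 5% CO2. About 2×10^4 cells plated per well; compound in 0.1% DMF added 2 days later, renewed on day 4; labelled 3 days later with 1 μCi [3H]thymidine per well for 2 h; cpm/dish, mean of six dishes ± SD.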

MCF7 [4] = test: Effect on Estrogen receptor positive MCF-7 human breast cancer cell proliferation at 1x10E-6M (control = 24.4+/-3.8); type: functional; in short: as §1
[5] = target: T1, Estrogen receptor (Mus musculus) (UniProt O08537+P19785); test: Percent inhibition of estrone stimulated uterotrophic effect in mice at 15 ug; type: functional
In short: (§4)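 Immature mice given test compound per animal sc on three consecutive days together with 0.4 μg estrone/animal/day. Killed 24 h after last injection; uteri fixed in Bouin, dried 100 °C 24 h and weighed. Inhibition = 100 − [(W_S,T − W_V)/(W_S − W_V) × 100] using relative uterus weights; 6-10 animals; Wilcoxon-Mann-Whitney U test.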
Target sequence in this assay (O08537 whole entry, looked up): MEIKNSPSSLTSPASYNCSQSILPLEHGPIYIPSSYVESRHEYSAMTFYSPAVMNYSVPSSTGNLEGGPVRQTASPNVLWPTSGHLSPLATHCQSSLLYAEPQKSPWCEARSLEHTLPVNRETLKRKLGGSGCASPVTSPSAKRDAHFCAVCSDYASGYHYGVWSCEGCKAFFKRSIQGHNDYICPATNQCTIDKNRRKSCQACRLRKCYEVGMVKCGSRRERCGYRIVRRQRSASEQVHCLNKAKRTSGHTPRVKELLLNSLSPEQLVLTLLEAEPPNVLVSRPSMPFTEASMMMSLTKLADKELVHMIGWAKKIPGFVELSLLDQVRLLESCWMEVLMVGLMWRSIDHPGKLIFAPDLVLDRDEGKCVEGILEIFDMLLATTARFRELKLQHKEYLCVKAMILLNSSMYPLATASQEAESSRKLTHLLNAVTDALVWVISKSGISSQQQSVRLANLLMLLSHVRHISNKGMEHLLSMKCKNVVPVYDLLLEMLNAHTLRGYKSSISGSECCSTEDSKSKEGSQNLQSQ
Target sequence in this assay (P19785 whole entry, looked up): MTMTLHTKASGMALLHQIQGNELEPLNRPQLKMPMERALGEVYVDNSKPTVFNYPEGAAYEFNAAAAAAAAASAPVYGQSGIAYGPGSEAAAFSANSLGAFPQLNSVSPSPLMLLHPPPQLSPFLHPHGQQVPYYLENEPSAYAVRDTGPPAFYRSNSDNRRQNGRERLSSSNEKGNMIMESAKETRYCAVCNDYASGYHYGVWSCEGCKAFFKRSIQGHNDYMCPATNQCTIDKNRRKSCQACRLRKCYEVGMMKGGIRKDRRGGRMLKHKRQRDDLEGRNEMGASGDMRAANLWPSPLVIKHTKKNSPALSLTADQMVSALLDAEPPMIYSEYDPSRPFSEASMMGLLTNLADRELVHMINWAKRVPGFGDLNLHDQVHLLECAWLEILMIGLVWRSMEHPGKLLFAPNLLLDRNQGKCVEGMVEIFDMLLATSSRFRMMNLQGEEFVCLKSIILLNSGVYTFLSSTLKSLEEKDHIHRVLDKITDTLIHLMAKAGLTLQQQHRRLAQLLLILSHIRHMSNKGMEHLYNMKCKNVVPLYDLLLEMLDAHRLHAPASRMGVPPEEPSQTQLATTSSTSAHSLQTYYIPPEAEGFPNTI

[6] = target: T1, Estrogen receptor (Mus musculus); test: Percent inhibition of estrone stimulated uterotrophic effect in mice at 150 ug; type: functional; in short: as §4
Target sequence in this assay (O08537 whole entry, looked up): as the sequence (O08537 whole entry, looked up) above
Target sequence in this assay (P19785 whole entry, looked up): as the sequence (P19785 whole entry, looked up) above

[7] = target: T1, Estrogen receptor (Mus musculus); test: Uterotrophic effect in mice as relative uterine weight(mg) at 15 ug (control = […]+/-1.7); type: functional, tissue-based
Target sequence in this assay (O08537 whole entry, looked up): as the sequence (O08537 whole entry, looked up) above
Target sequence in this assay (P19785 whole entry, looked up): as the sequence (P19785 whole entry, looked up) above

[8] = target: T1, Estrogen receptor (Mus musculus); test: Uterotrophic effect in mice as relative uterine weight(mg) at 150 ug (control = […]+/-1.7); type: functional, tissue-based
Target sequence in this assay (O08537 whole entry, looked up): as the sequence (O08537 whole entry, looked up) above
Target sequence in this assay (P19785 whole entry, looked up): as the sequence (P19785 whole entry, looked up) above

MCF7 [9] = test: Effect on Estrogen receptor positive MCF-7 human breast cancer cell proliferation at 1x10E-6M; type: functional; in short: as §1
MCF7 [10] = test: Effect on Estrogen receptor positive MCF-7 human breast cancer cell proliferation at 5x10E-6M; type: functional; in short: as §1
[11] = target: T1, Estrogen receptor (Mus musculus); test: Anti-uterotrophic effect in hormone-dependent transplant MXT bearing mice as relative uterine weight in treated and control mice at 12.5 mg (control=100+/-24); type: functional
Target sequence in this assay (O08537 whole entry, looked up): as the sequence (O08537 whole entry, looked up) above
Target sequence in this assay (P19785 whole entry, looked up): as the sequence (P19785 whole entry, looked up) above

Mus musculus [12] = species on record: Mus musculus; test: Anti-tumor activity in hormone-dependent transplant MXT mammary tumor bearing mice at 12.5 mg (control=197+/-130); type: functional
[13] = target: T1, Estrogen receptor (Mus musculus); test: Anti-uterotrophic effect in mice as relative uterine weight(mg) at 15 ug; type: functional
In short: (§5)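 Immature mice received the compound sc per animal on three consecutive days, alone or with 0.4 µg estrone per animal per day. Uteri were taken 24 h after the last injection, Bouin-fixed, dried at 100 °C for 24 h and weighed. Relative uterus weight = dry weight (mg)/body weight (g) × 100; mean of 6-10 animals ± SD; Mann-Whitney U test.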
Target sequence in this assay (O08537 whole entry, looked up): as the sequence (O08537 whole entry, looked up) above
Target sequence in this assay (P19785 whole entry, looked up): as the sequence (P19785 whole entry, looked up) above

[14] = target: T1, Estrogen receptor (Mus musculus); test: Anti-uterotrophic effect in mice as relative uterine weight(mg) at 150 ug; type: functional; in short: as §5
MCF7 [15] = test: Effect on [3H]thymidine incorporation into estrogen receptor positive MCF-7 human breast cancer cells at 1x10E-6M; type: functional; in short: as §2
MCF7 [16] = test: Effect on [3H]thymidine incorporation into estrogen receptor positive MCF-7 human breast cancer cells at 5x10E-6M; type: functional; in short: as §3
Mus musculus [17] = species on record: Mus musculus; test: Relative tumor weight in treated compared to control mice bearing hormone-dependent transplanted MXT mammary tumors at 12.5 mg
MCF7 [18] = test: Effect on Estrogen receptor positive MCF-7 human breast cancer cell proliferation at 1x10E-6M (control = 62.7+/-8.8); type: functional; in short: as §1
MCF7 [19] = test: Effect on Estrogen receptor positive MCF-7 human breast cancer cell proliferation at 5x10E-6M (control = 62.7+/-8.8); type: functional; in short: as §1
MCF7 [20] = test: Effect on Estrogen receptor positive MCF-7 human breast cancer cell proliferation at 5x10E-7M (control = 62.7+/-8.8); type: functional; in short: as §1
MCF7 [21] = test: (§6) Effect on [3H]thymidine incorporation into estrogen receptor positive MCF-7 human breast cancer cells at 5x10E-7M (control=48.6+/-3.6); type: functional; in short: as §3
MCF7 [22] = test: Effect on [3H]thymidine incorporation into estrogen receptor positive MCF-7 human breast cancer cells at 1x10E-6M (control = 48.6+/-3.6); type: functional; in short: as §2
MCF7 [23] = test: Effect on [3H]thymidine incorporation into estrogen receptor positive MCF-7 human breast cancer cells at 5x10E-6M (control = 48.6+/-3.6); type: functional; in short: as §3
[24] = target: T1, Estrogen receptor (Mus musculus); test: Uterotrophic effect in mice as relative uterine weight(mg) at 15 ug (control = 14.5+/-2.1); type: functional, tissue-based
In short: (§7)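 Immature mice dosed sc per animal on three consecutive days; vehicle controls. Killed and weighed 24 h after last injection; uteri fixed in Bouin solution 2 h, washed with alcoholic LiCl, dried at 100 °C for 24 h. Relative uterus weight = uterine dry weight (mg)/body weight (g) × 100; mean of 6-10 animals ± SD.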

[25] = target: T1, Estrogen receptor (Mus musculus); test: Uterotrophic effect in mice as relative uterine weight(mg) at 150 ug (control = 14.5+/-2.1); type: functional, tissue-based; in short: as §7
MCF7 [26] = test: Effect on Estrogen receptor positive MCF-7 human breast cancer cell proliferation at 5x10E-7M; type: functional; in short: as §1
[27] = target: T1, Estrogen receptor (Mus musculus); test: Anti-uterotrophic effect in hormone-dependent transplant MXT bearing mice as relative uterine weight in treated and control mice at 12.2 mg (control=100+/-24); type: functional
Mus musculus [28] = species on record: Mus musculus; test: Anti-tumor activity in hormone-dependent transplant MXT mammary tumor bearing mice at 12.2 mg (control=197+/-130); type: functional
MCF7 [29] = test: Effect on [3H]thymidine incorporation into estrogen receptor positive MCF-7 human breast cancer cells at 5x10E-7M
Mus musculus [30] = species on record: Mus musculus; test: Relative tumor weight in treated compared to control mice bearing hormone-dependent transplanted MXT mammary tumors at 12.2 mg
Mus musculus [31] = species on record: Mus musculus; test: Relative tumor weight in treated compared to control mice bearing hormone-dependent transplanted MXT mammary tumors at 8.8mg; type: functional
Mus musculus [32] = species on record: Mus musculus; test: Anti-tumor activity in hormone-dependent transplant MXT mammary tumor bearing mice at 8.8 mg (control=388+/-269); type: functional
MCF7 [33] = test: Effect on [3H]thymidine incorporation into estrogen receptor positive MCF-7 human breast cancer cells at 5x10E-6M (control = 7.7+/-0.8); type: functional; in short: as §3
MCF7 [34] = test: Effect on Estrogen receptor positive MCF-7 human breast cancer cell proliferation at 1x10E-6M (control = 22.3+/-3.3); type: functional; in short: as §1
MCF7 [35] = test: Effect on Estrogen receptor positive MCF-7 human breast cancer cell proliferation at 5x10E-6M (control = 22.3+/-3.3); type: functional; in short: as §1
MCF7 [36] = test: Effect on [3H]thymidine incorporation into estrogen receptor positive MCF-7 human breast cancer cells at 1x10E-6M (control = 7.7+/-0.8); type: functional; in short: as §2
[37] = target: T1, Estrogen receptor (Mus musculus); test: Uterotrophic effect in mice as relative uterine weight(mg) at 15 ug (control = 12.4+/-3.7); type: functional, tissue-based; in short: as §7
Mus musculus [38] = species on record: Mus musculus; test: Relative tumor weight in treated compared to control mice bearing hormone-dependent transplanted MXT mammary tumors at 12.4 mg; type: functional
Mus musculus [39] = species on record: Mus musculus; test: Relative tumor weight in treated compared to control mice bearing hormone-dependent transplanted MXT mammary tumors at 6.2 mg; type: functional
[40] = target: T1, Estrogen receptor (Mus musculus); test: Uterotrophic effect in mice as relative uterine weight(mg) at 150 ug (control = 12.4+/-3.7); type: functional, tissue-based; in short: as §7
[41] = target: T1, Estrogen receptor (Mus musculus); test: Anti-uterotrophic effect in hormone-dependent transplant MXT bearing mice as relative uterine weight in treated and control mice at 12.4 mg (control=100+/-30); type: functional
[42] = target: T1, Estrogen receptor (Mus musculus); test: Anti-uterotrophic effect in hormone-dependent transplant MXT bearing mice as relative uterine weight in treated and control mice at 6.2 mg (control=100+/-30); type: functional
Mus musculus [43] = species on record: Mus musculus; test: Anti-tumor activity in hormone-dependent transplant MXT mammary tumor bearing mice at 12.4 mg (control=534+/-652); type: functional
Mus musculus [44] = species on record: Mus musculus; test: Anti-tumor activity in hormone-dependent transplant MXT mammary tumor bearing mice at 6.2 mg (control=534+/-652); type: functional
MCF7 [45] = test: as §6; type: functional, cell-based; in short: as §3
[46] = target: T1, Estrogen receptor (Mus musculus); test: Uterotrophic effect in mice as relative uterine weight(mg) at 25 ug (control = 14.5+/-2.1); type: functional, tissue-based; in short: as §7
Target sequence in this assay (P19785 whole entry, looked up, chain 1 of 2): as the sequence (P19785 whole entry, looked up) above
Target sequence in this assay (O08537 whole entry, looked up, chain 2 of 2): as the sequence (O08537 whole entry, looked up) above

[47] = target: T1, Estrogen receptor (Mus musculus); test: Uterotrophic effect in mice as relative uterine weight(mg) at 250 ug (control = 14.5+/-2.1); type: functional, tissue-based; in short: as §7
Target sequence in this assay (P19785 whole entry, looked up, chain 1 of 2): as the sequence (P19785 whole entry, looked up) above
Target sequence in this assay (O08537 whole entry, looked up, chain 2 of 2): as the sequence (O08537 whole entry, looked up) above

Mus musculus [48] = species on record: Mus musculus; test: Relative tumor weight in treated compared to control mice bearing hormone-dependent transplanted MXT mammary tumors at 20 mg; type: functional, organism-based
[49] = target: T1, Estrogen receptor (Mus musculus); test: Anti-uterotrophic effect in hormone-dependent transplant MXT bearing mice as relative uterine weight in treated and control mice at 20 mg (control=100+/-24); type: functional
Target sequence in this assay (P19785 whole entry, looked up, chain 1 of 2): as the sequence (P19785 whole entry, looked up) above
Target sequence in this assay (O08537 whole entry, looked up, chain 2 of 2): as the sequence (O08537 whole entry, looked up) above

[50] = target: T1, Estrogen receptor (Mus musculus); test: Anti-uterotrophic effect in mice as relative uterine weight(mg) at 250 ug; type: functional; in short: as §5
Target sequence in this assay (P19785 whole entry, looked up, chain 1 of 2): as the sequence (P19785 whole entry, looked up) above
Target sequence in this assay (O08537 whole entry, looked up, chain 2 of 2): as the sequence (O08537 whole entry, looked up) above

Mus musculus [51] = species on record: Mus musculus; test: Antitumor activity in hormone-dependent transplant MXT mammary tumor bearing mice at 20 mg (control=197+/-130); type: functional, organism-based

Compound	inhibition [5] [%]	inhibition [6] [%]	T/C (MCF7 [9]) [%]	T/C (MCF7 [10]) [%]	Relative uterus weight [13] [mg]	Relative uterus weight [14] [mg]	T/C (MCF7 [15]) [%]	T/C (MCF7 [16]) [%]	Cell no/dish (MCF7 [18])	Cell no/dish (MCF7 [19])	Cell no/dish (MCF7 [20])	Activity (MCF7 [22])	Activity (MCF7 [23])	T/C (MCF7 [26]) [%]	also measured
Cc1c(-c2ccc(O)cc2)n(CCCCCCNC(C)c2ccccn2)c2ccc(O)cc12 (stereo unspecified)	39	77	52	39	34.2	22.4	46	12	–	–	–	–	–	–	Cell no/dish (MCF7 [1]): 95000; Activity (MCF7 [2]): 4600; Activity (MCF7 [3]): 1200; Cell no/dish (MCF7 [4]): 126000; Relative uterus weight [7]: 14.6 mg; Relative uterus weight [8]: 20.2 mg; T/C [11]: 96%; Tumor weight (Mus musculus [12]): 148 mg; T/C (Mus musculus [17]): 75%
Oc1ccc(-c2cc3cc(O)ccc3n2CCCCCCNCc2ccccn2)cc1	18	5	53	31	40.6	46.1	41	20	334000	195000	335000	20000	9600	54	[3H] thymidinecpm/dish (MCF7 [21]): 22800; Relative uterus weight [24]: 13.6 mg; Relative uterus weight [25]: 22.1 mg; T/C [27]: 78%; Tumor weight (Mus musculus [28]): 158 mg; T/C (MCF7 [29]): 47%; T/C (Mus musculus [30]): 80%
CC/C(=C(\c1ccccc1)c1ccc(OCCN(C)C)cc1)c1ccccc1 [TAMOXIFEN]	–	–	–	–	–	–	–	–	–	–	–	–	–	–	T/C (Mus musculus [31]): 29%; Tumor weight (Mus musculus [32]): 114 mg
Cc1c(-c2ccc(O)cc2)n(CCCCCCNCc2ccccn2)c2ccc(O)cc12	–	31	48	23	46.6	36.9	13	5	–	–	–	–	–	–	Activity (MCF7 [33]): 400; Cell no/dish (MCF7 [34]): 106000; Cell no/dish (MCF7 [35]): 52000; Activity (MCF7 [36]): 1000; Relative uterus weight [37]: 27.9 mg; T/C (Mus musculus [38]): 31%; T/C (Mus musculus [39]): 71%; Relative uterus weight [40]: 24.9 mg; T/C [41]: 137%; T/C [42]: 119%; Tumor weight (Mus musculus [43]): 169 mg; Tumor weight (Mus musculus [44]): 378 mg
[5-hydroxy-2-(4-hydroxyphenyl)-1-[omega-[(2-pyridylmethyl)amino]hexyl]indole]dichloroplatinum (II) complex	–	–	64	55	–	–	57	34	401000	345000	482000	27500	16700	77	[3H] thymidine cpm/dish (MCF7 [45]): 33400; Relative uterus weight [46]: 12.7 mg; Relative uterus weight [47]: 16.3 mg; T/C (Mus musculus [48]): 40%; T/C [49]: 103%; Relative uterus weight [50]: 52.7 mg; Tumor weight (Mus musculus [51]): 80 mg

— ChEMBL document CHEMBL1125823, “2-Phenylindole-linked [2-(aminoalkyl)pyridine]dichloroplatinum(II): complexes with a selective action on estrogen receptor positive mammary tumors” (1991)
